Screens from PubChem.
L929 necroptosis: inhibitors of zVAD-triggered necroptosis, primary screen, L929 cells; viability rescue, % at 10 µM; hit rate 0.38% among 220,000; L929 zVAD necroptosis rescue, ATP luminescence, 24 h; with zVAD 60 µM;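 active = activation, scaled between plate controls, above about 75%, limit read from the data; inactive = activation under that limit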;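 note: 0% = zVAD with DMSO and 100% = DMSO alone without zVAD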
Calpain2 inh: inhibitors of pig calpain II, primary screen, biochemical, fluorogenic peptide substrate, 1536-well; purified calpain II, 30 min; inhibition, % at 16 µM; hit rate 0.37% among 220,000; AID 1236, 2008;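 active = inhibition above about 50%, limit read from the data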
Pf gamet viab: late stage P. falciparum gametocyte viability inhibitors, primary screen, ATP luminescence, HTS; inhibition, % at 10.9 µM; P. falciparum stage V gametocytes, 24 h; hit rate 0.065% among 150,000;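 active = inhibition above the mean plus 3 SD of compounds within the control limits, set per campaign, cut at about 38% in these data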;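 note: 0% = DMSO wells and 100% = medium only without gametocytes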
RBBP9 inhibitor: human RBBP9 inhibitors, primary screen, biochemical, fluorescence polarization, FP-Rh probe, HTS; Serine hydrolase RBBP9 (Homo sapiens), O75884; recombinant RBBP9; inhibition, % at 7.94 µM; hit rate 0.2% among 220,000; AID 1515, 2009;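 active = inhibition above the campaign mean of all tested compounds plus 3 SD, cut at about 14% in these data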;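 note: plate controls were DMSO wells with RBBP9 for no effect and wells lacking RBBP9 protein for full effect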
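system = RBBP9 protein | input = RBBP9 at 2.5 µM in dispensed solution, before mixing | measured by = fluorescence polarization (mP), excitation 525 nm, emission 598 nm | incubation = enzyme-compound preincubation 30 min, then probe labeling 45 min, 25 °C | buffer or medium = Tris-NaCl-Pluronic buffer, pH 8.0 | compound = single dose 7.94 µM | also added = FP-Rh probe, 375 nM dispensing solution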
Wee1 degr inh: Wee1 degradation inhibitors, primary screen, cell-based, HeLa, Wee1K328M-luciferase, luminescence; Wee1-like protein kinase (Homo sapiens), P30291; HeLa Luc-Wee1K328M stability; 100% = proteasome inhibitor MG132 effect; reporter increase, % at 5 µM; hit rate 1.2% among 220,000; AID 1321, 2008;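 active = activation above the mean of all tested compounds plus 3 SD, set per screening run, cut at about 8.8% in these data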;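 note: cells exposed to compound for 20 h before luminescence read; 0% = DMSO alone and 100% = MG132 at 30 µM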
Target sequence (P30291 whole entry K328M): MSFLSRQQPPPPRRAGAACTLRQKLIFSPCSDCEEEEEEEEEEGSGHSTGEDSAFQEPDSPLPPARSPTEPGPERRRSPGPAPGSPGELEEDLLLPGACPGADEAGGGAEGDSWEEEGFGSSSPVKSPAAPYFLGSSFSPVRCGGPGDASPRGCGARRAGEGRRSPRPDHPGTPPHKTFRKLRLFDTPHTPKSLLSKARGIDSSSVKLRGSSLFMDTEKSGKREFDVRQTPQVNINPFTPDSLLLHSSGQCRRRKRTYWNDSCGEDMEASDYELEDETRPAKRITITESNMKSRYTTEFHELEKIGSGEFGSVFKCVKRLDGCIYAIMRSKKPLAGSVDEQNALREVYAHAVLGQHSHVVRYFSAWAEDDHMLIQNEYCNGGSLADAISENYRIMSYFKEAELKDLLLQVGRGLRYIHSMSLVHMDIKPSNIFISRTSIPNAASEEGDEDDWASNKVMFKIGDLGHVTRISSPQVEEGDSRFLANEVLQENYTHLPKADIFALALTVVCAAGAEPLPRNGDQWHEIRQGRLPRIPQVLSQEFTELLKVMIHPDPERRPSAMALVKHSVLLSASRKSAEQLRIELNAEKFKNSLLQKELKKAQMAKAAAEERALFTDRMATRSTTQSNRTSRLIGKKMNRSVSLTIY
TNF necrop inh: inhibitors of TNF-alpha triggered necroptosis, primary screen, cell-based, Jurkat FADD-/-, single concentration. Jurkat FADD-/- TNF necroptosis rescue, ATP luminescence, 24 h; 0 = TNF only, 100 = no-TNF cells. activation (protection from cell death), % at 10 µM. hit rate 0.068% among 220,000;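 active = activation, meaning protection from cell death, of at least 50% relative to plate controls; inactive = activation below 50%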;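 note: necroptosis triggered by 40 ng/mL TNF-alpha added together with compound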
Numbers without * were called inactive. Only some compounds are listed: those with a hit (about 2.1% of all), similar ones and a draw of the others.

Results for CC(=O)Oc1ccc2c(c1)Oc1cc(OC(C)=O)ccc1C21OC(=O)c2ccccc21 ?
L929 necroptosis: 40.7; Calpain2 inh: -231.5; RBBP9 inhibitor: 16.2*; Wee1 degr inh: -2.6; TNF necrop inh: -1.8

Results for COc1c(F)c(F)c(C(=O)Nc2ccc(-c3nc4ccccc4[nH]3)cc2)c(F)c1F ?
L929 necroptosis: 67.2; Calpain2 inh: -73.8; Pf gamet viab: 16.5; RBBP9 inhibitor: -5.0; Wee1 degr inh: 10.0*; TNF necrop inh: 4.0

How did Cn1c(Cn2c3ccccc3c3ccccc32)n[nH]c1=S do in these assays?
L929 necroptosis: 0.1; Calpain2 inh: -10.6; Pf gamet viab: 9.1; RBBP9 inhibitor: 0.1; Wee1 degr inh: 9.4*; TNF necrop inh: -3.4

What do the screens show for `CC1CCCCN1C(=O)COc1ccc(F)cc1` (stereo not drawn)?
L929 necroptosis: -0.1; Calpain2 inh: -8.5; RBBP9 inhibitor: -5.4; Wee1 degr inh: 9.6*; TNF necrop inh: 0.7

How did NS(=O)(=O)c1cccc(NC(=O)COC(=O)C2CCCCC2)c1 do in these assays?
L929 necroptosis: 26.3; Calpain2 inh: -2.7; RBBP9 inhibitor: -3.4; Wee1 degr inh: 0.7; TNF necrop inh: 2.2

Results for COc1ccc(NC(=O)Nc2nccs2)cc1 ?
L929 necroptosis: 22.3; Calpain2 inh: -11.2; Pf gamet viab: -3.7; RBBP9 inhibitor: -3.4; Wee1 degr inh: -0.8; TNF necrop inh: -3.1

How did Cc1nc2ccc(NC(=O)c3ccc4ccccc4n3)cc2s1 do in these assays?
L929 necroptosis: -0.5; Calpain2 inh: -16.9; Pf gamet viab: -25.1; RBBP9 inhibitor: -4.0; Wee1 degr inh: -2.0; TNF necrop inh: -1.0

Results for O=C(O)c1ccc(OCc2cn3ccccc3n2)cc1 ?
L929 necroptosis: 0.5; Calpain2 inh: 6.8; Pf gamet viab: 32.6; RBBP9 inhibitor: 5.0; Wee1 degr inh: -1.0; TNF necrop inh: -0.3

Results for Cc1cccc(NC2=C(NCCO)C(=O)c3ccccc3C2=O)c1 ?
L929 necroptosis: -0.7; Calpain2 inh: 3.1; Pf gamet viab: 19.4; RBBP9 inhibitor: -3.5; Wee1 degr inh: 9.3*; TNF necrop inh: -0.3

Results for CC1CCCN(c2c([N+](=O)[O-])cc(C(=O)O)cc2[N+](=O)[O-])C1 (stereo not drawn) ?
L929 necroptosis: 1.7; Calpain2 inh: -55.3; Pf gamet viab: 21.4; RBBP9 inhibitor: -6.9; Wee1 degr inh: -2.9; TNF necrop inh: 0.7

Results for CN=c1scc(-c2cccs2)n1/N=C/c1ccccc1O ?
L929 necroptosis: 0.0; Calpain2 inh: -10.4; Pf gamet viab: 2.0; RBBP9 inhibitor: 4.1; Wee1 degr inh: -4.2; TNF necrop inh: -0.4

What do the screens show for `COC(=O)[C@@]12CCCCN1[C@H](c1ccc(-c3ccc(C(C)=O)cc3)c(OC)c1)[C@@H]1C(=O)N(C)C(=O)[C@@H]12`?
Pf gamet viab: -12.2

Results for Cc1ccccc1Cn1c(=O)n(CC2CCC(C(=O)NCCc3ccccc3)CC2)c(=O)c2ccccc21 (stereo not drawn) ?
L929 necroptosis: 0.6; Calpain2 inh: 65.6*; Pf gamet viab: -23.2; RBBP9 inhibitor: -0.2; Wee1 degr inh: -2.0; TNF necrop inh: 2.6

What do the screens show for `CCOC(=O)c1ccccc1NC(=O)C(C)Oc1ccccc1` (stereo not drawn)?
L929 necroptosis: 0.0; Calpain2 inh: 15.2; RBBP9 inhibitor: 1.9; Wee1 degr inh: 9.7*; TNF necrop inh: -3.5

How did Cc1ccc(O)c(NC(=O)CCC2CCCCC2)c1 do in these assays?
L929 necroptosis: 1.0; Calpain2 inh: 14.8; RBBP9 inhibitor: -3.6; Wee1 degr inh: 9.1*; TNF necrop inh: -25.5

How did O=C(CN1C(=O)c2ccccc2C1=O)Nc1ccccc1C(=O)N1CCCC1 do in these assays?
L929 necroptosis: 0.7; Calpain2 inh: 7.7; Pf gamet viab: 20.0; RBBP9 inhibitor: -1.0; Wee1 degr inh: 1.6; TNF necrop inh: -2.1

Results for COC(=O)Cn1c(=O)sc2ccccc21 ?
L929 necroptosis: 0.4; Calpain2 inh: 31.7; RBBP9 inhibitor: 3.4; Wee1 degr inh: 10.1*; TNF necrop inh: 0.1
